# Screens from PubChem BioAssay.
# Many of the other results were omitted from the sample, so hits are more common in it than they were.
# MPTP block: blocks calcium-induced mitochondrial swelling | isolated mouse mitochondria, Ca2+ swelling absorbance, 30 min | 1.4% of 360,000 active | inhibition, % at 10 µM;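 active = inhibition of 50% or more, scaled per plate between neutral and stimulator controls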;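 note: 0% = DMSO wells given calcium and 100% = 1 mM EGTA wells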
# T cruzi repl: blocks replication of Trypanosoma cruzi; inhibition, % (concentration not given with the values); T. cruzi beta-gal in NIH3T3, luminescence, 90 h; 1.4% of 300,000 active;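 active = mean inhibition across valid replicates above about 55%, limit read from the data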;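 note: signal also drops with host cell toxicity which is not excluded here; 0% = plate median of DMSO wells and 100% = zero luminescence signal; higher percent means less beta-gal luminescence so fewer parasites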
#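 Assay system: NIH/3T3 fibroblasts plus reporter T. cruzi. Amount: NIH/3T3 cells, 5,000 per well. Buffer or medium: DMEM, 2% fetal bovine serum. Doses: compound pinned at 50 nL/well, DMSO. Schedule: ≥90 h infection period, 3 h prior cell attachment. Signal: luminescent β-galactosidase signal after 60 min lysis. Read-out: parasite load inhibition, %.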
# Lmaj promast: Leishmania major promastigote growth inhibition. Leishmania major promastigotes, resazurin fluorescence viability. inhibition, % at 10 µM. 9% of 200,000 active. AID 1063; in the data active = inhibition above about 50%;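 note: promastigotes grown with compound for 44 hours at 28 °C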
# Redox H2O2 prof: compounds producing H2O2 with reducing agent – biochemical, NIH compound library profiling, artefact control for MLSCN library redox annotation, primary screen. DTT-dependent redox cycling H2O2, phenol red/HRP absorbance; 100% = 100 µM peroxide control, 0% = buffer. activation, % at 10 µM. 0.03% of 200,000 active;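 active = activation of at least 50% relative to the plate's high and low controls in the primary single-dose screen; inactive = activation below 50%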;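 note: compound incubated with DTT at 0.8 mM final as the reducing agent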
# Hep lipid drop: modulators of hepatic lipid droplet formation; 0.4% of 240,000 active; AML12 mouse hepatocytes, oleate lipid droplets, BODIPY imaging; inhibition, % at 6.5 µM;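 active = lipid droplet intensity inhibited by at least 50%, with more than 500 cells counted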
#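 Test system: AML12 mouse liver cells; schedule: overnight exposure; technique: high-content imaging of BODIPY-stained droplets and DAPI nuclei; read-out: % inhibition of corrected integrated BODIPY droplet signal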
# Numbers without * were called inactive; ? = inconclusive; . = no result shown.
SMILES,MPTP block,T cruzi repl,Lmaj promast,Redox H2O2 prof,Hep lipid drop
CCN(Cc1ccccc1)C1CCN(Cc2ccc(SC)cc2)CC1,4,13,85*,-1,-4
CC(C)NC(=O)c1cc(C2CCCCN2S(=O)(=O)c2ccc(C#N)cc2)on1 (stereo unspecified),0,.,.,.,.
Clc1ccccc1N1CCN(Cc2c[nH]c3ccccc23)CC1,-4,74*,.,.,.
COc1cccc(C2C=C(Nc3ccccc3)C(=O)N2c2ccccc2)c1 (stereo unspecified),1,23,66*,0,-24
CCCCCC/C(=N/O)c1ccccn1,0,33,91*,2,.
O=C(/C=C/c1ccc([N+](=O)[O-])cc1)NCCN1C(=O)S/C(=C\c2ccc(F)cc2)C1=O,6,-13,-1,0,-27
Cc1nc2c(=O)n(C)c(=O)n(C)c2nc1Cl,5,-3,100*,0,-26
CCOC(=O)c1c(C)oc2c1c(C(c1cccnc1)N1CCOCC1)c(O)c1ccccc12 (stereo unspecified),-3,3,97*,0,.
Clc1cccc(N/N=C/c2ccc(N3CCOCC3)cc2)c1,2,60*,83*,-2,.
Cc1ccccc1Cn1cnc2c(cnn2C(C)(C)C)c1=O,15,17,59*,0,.
COc1cccc(NC(=O)C(Sc2nnc(-c3ccncc3)n2-c2ccc(Cl)cc2)c2ccccc2)c1 (stereo unspecified),0,38,53*,0,.
COc1ccc(C(=O)NCC(c2cccnc2)N2CCN(c3ccccc3)CC2)cc1OC (stereo unspecified),-2,48,81*,0,5
O=C1c2ccccc2-c2onc3ccc(NCCCn4ccnc4)c1c23,.,29,100*,0,-7
CC(C)(C)c1ccc(OCCCCCCN2CCNCC2)cc1,7,7,.,.,.
Cc1cc2cc(CNC(=O)c3cc4ccccc4o3)ccc2n1C,.,65*,14,0,.
COc1ccc(-n2c(-c3ccc(Br)cc3)c[n+]3c2SC(C)C3)cc1 (stereo unspecified),5,90*,100*,-1,-8
COc1ccc(C(=O)N/N=C(\c2ccccc2)c2ccccn2)cc1,1,?,100*,0,-4
C=CCN1C(=O)CSc2ccc(C(=O)NCCC3=CCCCC3)cc21,2,26,76*,0,6
CC(=O)Nc1ccc(NC(=O)c2ccc(Cl)c(S(=O)(=O)N3CCc4ccccc43)c2)cc1,-1,.,.,.,.
COc1ccc(CCN(C)Cc2nc(Cc3ccc(OC)c(OC)c3)no2)cc1OC,3,13,4,-1,-3
CC(C)c1ccc(NC(=O)CSc2nc3ncccc3[nH]2)cc1,4,-3,.,.,29
O=C(O)c1ccccc1C(c1ccccc1)c1ccccc1O (stereo unspecified),0,.,.,.,.
Cc1cccn2c(=O)c3cc(C(=O)NCCN4CCOCC4)c(=N)n(CCc4ccccc4)c3nc12,13,36,66*,-3,.
C=CCN(C(=O)CSc1nc2c(sc3ccccc32)c(=O)n1CCN(CC)CC)c1ccccc1,49,82*,32,-1,-8
Oc1ccc(N2CCN(C(c3cccs3)c3nnnn3CCc3ccccc3)CC2)cc1 (stereo unspecified),-1,-13,100*,-3,8
SMILES,MPTP block,T cruzi repl,Lmaj promast,Redox H2O2 prof,Hep lipid drop
COc1cc(CN2CCN(C3CCC3)CC2CCO)cc(OC)c1 (stereo unspecified),0,-10,.,.,16
CCN1CCN(CCCN(Cc2cccs2)C(=S)Nc2ccccc2C)CC1,-1,-5,-5,-2,20
Cc1ccc(Cl)cc1NC(=S)N/N=C/c1cccc2ccccc12,3,59*,.,.,-144
CCCC(=O)NC(c1ccco1)c1cc(Cl)c2cccnc2c1O (stereo unspecified),-9,62*,-2,-4,-1
CCOC(=O)c1cnc2c(C(=O)OC)cccc2c1NCc1ccco1,-1,.,51*,0,-9
Cc1c(/C=N/Nc2nc3ccccc3[nH]2)c2ccccc2n1C,1,56*,.,.,26
O=C(NCc1cccnc1)c1ccc(-c2cccc(Cl)c2Cl)o1,14,58*,3,0,1
Cc1ccc(-n2nc(C)c(NC(=O)CCl)c2C)cc1C,1,-22,56*,0,-22
CCN(CC)S(=O)(=O)c1cc(NC(=O)c2n[nH]c(=O)c3ccccc23)ccc1C,0,4,66*,-1,-4
CC[C@]12c3[nH]c4cc(-c5ccco5)ccc4c3CCN1C(=O)[C@@H](CC(=O)NCc1cccc(C(F)(F)F)c1)C[C@@H]2C(=O)N1CCN(C(=O)c2ccco2)CC1,0,.,.,.,.
COc1cccc(OCC(=O)Nc2c3c(nn2-c2ccc(F)cc2)CS(=O)(=O)C3)c1,1,3,.,.,-3
CCN(C(=O)Nc1cccc(Cl)c1)c1ccccc1,0,-3,.,.,.
CCc1cccc(C)c1NC(=S)N1CCCCC1c1cccnc1 (stereo unspecified),2,2,.,.,-11
COc1ccc(CCCNC(=O)C2Cc3c(-c4ccc5c(c4)OCO5)ccnc3O2)cc1 (stereo unspecified),-1,.,.,.,.
CCOC(=O)c1cccc(NC(=O)CSc2nnc(C)n2CC2CCCO2)c1 (stereo unspecified),-1,4,.,.,-4
COc1ccccc1N1CCN(C(=O)C(C)NC(=O)c2cccc([N+](=O)[O-])c2)CC1 (stereo unspecified),0,1,.,.,20
CCS(=O)(=O)c1nc(S(=O)(=O)c2ccc(Cl)cc2)c(N2CCc3ccccc3C2)s1,1,-21,51*,3,-2
O=C(COC(=O)C1CCC1)Nc1cccc(S(=O)(=O)N2CCOCC2)c1,0,-9,.,.,.
O=C(NCc1ccco1)C1CCN(C(=O)c2ccc(Cl)cc2Cl)CC1,0,-13,.,.,15
OC1(c2cccc(C(F)(F)F)c2)CCN(c2ncnc3c2[nH]c2ccccc23)CC1,21,44,98*,0,.
O=C(Nc1cccc(S(=O)(=O)NCc2ccco2)c1)c1cc(-c2ccc(F)cc2)nc2ccccc12,14,49,98*,-1,-26
CCCn1c(CNc2ccccc2O)nc2ccccc21,-1,-19,82*,4,-5
Cc1cc(N2CCOCC2)nc(NCc2ccccc2)n1,8,13,9,-12,.
O=C(Cn1c2ccccc2c(=O)c2ccccc21)Nc1cccc(F)c1,9,15,1,0,-3
